From ChEMBL document CHEMBL4513216, “Probing the Open Global Health Chemical Diversity Library for Multistage-Active Starting Points for Next-Generation Antimalarials” (ACS Infect Dis, 2020) come the findings set out here.

A short description of this data set: Toxicity liver stage against HepG2, at 10uM. Format: cell-based. Also noted: test concentration 10 uM, cell line HepG2-A16-CD81EGFP. The following applies: human, HepG2-A16-CD81EGFP cells; read-out: INHIBITION
The procedure, abridged: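 Uninfected HepG2-A16-CD81EGFP cells, 3 × 10^3 per well, 1536-well, plated on prespotted compound at 10 μM final, parasite-free screening media added to match infected plates; puromycin 10 μM positive, DMSO 0.5% negative; run in parallel with 48 h PbLuc assay at 37 °C, 5% CO2; viability by CellTiter-Glo luminescence, normalized to controls.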
As to `CC(=O)N(C)Cc1ccccc1NC(=O)c1cnn(C)c1C`, the cytotoxicity at 10 µM was 2.31%.

For the compound `CC(C)(C)CNC1(Cc2cc(C(C)(C)O)on2)COC1`, the cytotoxicity at 10 µM is -6.11%.

As for `CC(C)N1C[C@@H]2OCC(=O)N(Cc3ccccc3)[C@@H]2C1`, the cytotoxicity at 10 µM was found to be 10.5%.

As for `CNC(=O)c1ccccc1-c1ccc(S(C)(=O)=O)cc1`, the cytotoxicity at 10 µM is -2.07%.

As for `CCOC(=O)CNC(=O)C1OC(c2ccccc2)=NN1C(C)=O` (configuration not stated), the cytotoxicity at 10 µM is 0.53%.

In the case of `COc1ccccc1CNc1c(N2CCN(C(C)=O)CC2)c(=O)c1=O`, the cytotoxicity at 10 µM was -0.707%.

`COCCNC(=O)c1cc(-c2ccc3c(c2)CCO3)n[nH]1`: the cytotoxicity at 10 µM turned out to be 0.843%.

Regarding `CCc1ccc2c(C3CN(C(C)=O)C3)ncn2c1`, the cytotoxicity at 10 µM was 2.16%.

For `Cc1cc(C(=O)N2CCC3(CC2)C(=O)NCCN3CC(C)C)c(C)o1`, the cytotoxicity at 10 µM was determined as 9.61%.

With `CS(=O)(=O)N[C@H]1COC[C@@H]2CN(Cc3ccco3)C[C@@H]21`, the cytotoxicity at 10 µM was 9.12%.

As to `O=C(NCC1CC1)C1CN(Cc2cccs2)Cc2ccnn2C1` (configuration not stated), the cytotoxicity at 10 µM was -3.94%.

As to `O=C(c1cccnc1)N1CCN(CC2CC2)c2ncccc2C1`, the cytotoxicity at 10 µM was determined as 2%.

Consider `CC(C)n1[nH]c(=O)c2c1NC(=O)CC2c1ccncc1` (configuration not stated), for which the cytotoxicity at 10 µM was -4.66%.

Consider `O=C(Cn1nc2c(cc1=O)CCCC2)N[C@@H](C(=O)O)c1ccccc1`, for which the cytotoxicity at 10 µM amounted to 5.76%.

Consider `CC(=O)c1cccc(NC(=O)COc2c(C)n(C)ccc2=O)c1`, for which the cytotoxicity at 10 µM came to 2.45%.

As for `O=C(CSC1=NS(=O)(=O)c2cc(F)ccc2N1)c1ccc(Cl)cc1`, the cytotoxicity at 10 µM is 10.3%.

For the compound `CS(=O)(=O)N1Cc2nccn2CC(Cn2ncccc2=O)C1` (configuration not stated), the cytotoxicity at 10 µM was -2.04%.

Take `Cc1csc([C@@H]2C[C@@H]3CCN(C(=O)c4ccnnc4)C[C@H]3O2)n1`: the cytotoxicity at 10 µM is 4.49%.

For the compound `CCn1cc(Cn2cc(Cl)c(N)n2)c(C)n1`, the cytotoxicity at 10 µM is -6.56%.

For the compound `Cn1cc(Br)c(C(=O)NCCCn2cc(Cl)cn2)n1`, the cytotoxicity at 10 µM was -1.49%.

As to `COCc1nc(N(C)C)ncc1C(=O)Nc1ccc(Cl)cc1`, the cytotoxicity at 10 µM was determined as 0.474%.

With `Cc1noc(C)c1-c1nc(C2CCCN(CCC(N)=O)C2)ccc1CO` (configuration not stated), the cytotoxicity at 10 µM was -2.66%.

In the case of `CCS(=O)(=O)N1C[C@@H](O)[C@H](Oc2cccc(F)c2)C1`, the cytotoxicity at 10 µM is -3.65%.

On to `CS(=O)(=O)N1C[C@@H](O)[C@H](N2CCN(c3ccccc3)CC2)C1`, for which the cytotoxicity at 10 µM stood at 20.3%.

Consider `CC(=O)N1CCC(C(=O)N2CCCC(Cc3cccc(C)n3)C2)CC1` (configuration not stated), for which the cytotoxicity at 10 µM is -18.6%.

For `Cc1ccc(=O)n(CC2(O)CCN(Cc3c(F)cccc3F)CC2)n1`, the cytotoxicity at 10 µM was -17.6%.

Regarding `CCOCCSc1nnc(Cc2ccccc2F)o1`, the cytotoxicity at 10 µM came out at 8.45%.

`Cc1cncc(NCc2ccccc2N2CCOCC2)c1`: the cytotoxicity at 10 µM was determined as 6.02%.

As to `COc1ccc(NC(=O)c2cccc(OC)c2OC)cc1`, the cytotoxicity at 10 µM was 18.5%.

In the case of `COc1cccc(COCC(=O)NC2CCN(CC(N)=O)CC2)c1`, the cytotoxicity at 10 µM is -8.47%.

Regarding `Cc1cc(C)cc(NCCC(=O)NC2CCN(C(=O)C3CC3)CC2)c1`, the cytotoxicity at 10 µM came out at 2.4%.

Take `CNC(=O)C1CCCCN1C(=O)c1csc(-c2ccc(C)o2)n1` (configuration not stated): the cytotoxicity at 10 µM was found to be 7.55%.

In the case of `Cc1ccc(F)c2c1N(C(=O)Cc1c(C)nn(C)c1C)CCC2`, the cytotoxicity at 10 µM was determined as 12.7%.

As to `CNC(=O)Cc1noc(-c2cc3c(s2)CCC(C)C3)n1` (configuration not stated), the cytotoxicity at 10 µM stood at 4.75%.

Take `O=C(NC1CCS(=O)(=O)C1)c1ccccc1SCc1cscn1` (configuration not stated): the cytotoxicity at 10 µM is -1.53%.

With `CC1CN(C(=O)Nc2cc(C(F)(F)F)c[nH]c2=O)CC(C)(C)O1` (configuration not stated), the cytotoxicity at 10 µM amounted to 8.96%.

Turning to `CCc1ccc(S(=O)(=O)N2CCCn3ncnc32)s1`, the cytotoxicity at 10 µM was -0.908%.

As for `COc1ccc2c(c1)CCCC2CC(=O)O` (configuration not stated), the cytotoxicity at 10 µM is -2.74%.

On to `O=C(c1ccc(CN2CC(n3cccn3)C2)cc1)N1CCCC1`, for which the cytotoxicity at 10 µM was found to be 9.56%.

Take `CCc1nc2n(n1)CC(NCCc1cccs1)CC2` (configuration not stated): the cytotoxicity at 10 µM is -13%.

Turning to `Cn1ccnc1CN1CCN(c2ncnc3ccsc23)CC1`, the cytotoxicity at 10 µM was -7.95%.

For the compound `CN(Cc1cnn(C)c1)C(=O)Cc1ccc2c(c1)OCCO2`, the cytotoxicity at 10 µM is 2.45%.

For the compound `CC1CCCN(Cc2ccc(CNC(=O)NCc3ccon3)cc2)C1` (configuration not stated), the cytotoxicity at 10 µM is -10%.

Take `Cn1cnc(S(=O)(=O)Nc2cc(C(N)=O)ccc2Cl)c1`: the cytotoxicity at 10 µM turned out to be 3.86%.

For `CNC(=O)CN1CCC(NC2CSCCc3ccccc32)CC1` (configuration not stated), the cytotoxicity at 10 µM was -4.28%.

Consider `O=C(CCNC(=O)c1sccc1-c1ccccc1)NC1CCS(=O)(=O)C1` (configuration not stated), for which the cytotoxicity at 10 µM was found to be 1.9%.

Take `CCN(CC(=O)NC)S(=O)(=O)N1CCCCC1`: the cytotoxicity at 10 µM amounted to 1.29%.

With `CC(=O)NCCNC(=O)c1cccc(Cn2nc(C)cc2C)c1`, the cytotoxicity at 10 µM was -10.3%.

`CC(C)c1nn(C)c(N2CCOCC2)c1CNCc1nncn1C`: the cytotoxicity at 10 µM came to 5.59%.

For `Cc1ccc(-n2ccnc2)c(C(=O)NCCOCC(F)(F)F)c1`, the cytotoxicity at 10 µM is -136%.

Take `CC(C)n1cc(S(=O)(=O)NCCc2nnc3ccccn23)cn1`: the cytotoxicity at 10 µM was 7.07%.

For the compound `Cn1cnnc1CNC(=O)C1CCCN(Cc2cccc(F)c2)C1` (configuration not stated), the cytotoxicity at 10 µM was 5.49%.

On to `Cc1ccc(CCNC(=O)NCCCC(N)=O)c(C)c1`, for which the cytotoxicity at 10 µM came to 5.71%.

Turning to `CCC(Nc1nnnn1-c1ccccc1)C(=O)Nc1ccccc1C` (configuration not stated), the cytotoxicity at 10 µM was -13.1%.

On to `CC(c1nnc(-c2cccs2)o1)N1CCc2cncnc2C1` (configuration not stated), for which the cytotoxicity at 10 µM turned out to be 6.37%.

Regarding `CC(C)(C)CCN1CCN(c2snc(Cl)c2C#N)CC1`, the cytotoxicity at 10 µM turned out to be 38.1%.

`Nc1cc2c(nn1)CCN(C(=O)c1cccnc1Oc1ccccc1)C2`: the cytotoxicity at 10 µM was -11.6%.

As for `CCc1cc(CNC(=O)N2Cc3ccccc3N(C)CC2C)on1` (configuration not stated), the cytotoxicity at 10 µM was determined as 4.38%.

For `CC(CNC(=O)N1CCSCC1)Cc1cccs1` (configuration not stated), the cytotoxicity at 10 µM is -8.63%.

Turning to `NC(=O)C1CCCN1Cc1cccc(NC(=O)c2ccsc2)c1` (configuration not stated), the cytotoxicity at 10 µM is 16.3%.

Turning to `COCCc1noc(CN(C)C2CCCN(c3ccc(C)nn3)C2)n1` (configuration not stated), the cytotoxicity at 10 µM was determined as 19.3%.

For `CCNC(=O)CN1CCCN(C(=O)C2CCCc3[nH]ncc32)CC1` (configuration not stated), the cytotoxicity at 10 µM stood at 4%.

With `CCCC(C)C(=O)NCc1cn2cc(Br)ccc2n1` (configuration not stated), the cytotoxicity at 10 µM was -6.6%.

For the compound `N#Cc1cccc(C(=O)NC2CCc3c(ccc(=O)n3CC3CC3)C2)c1` (configuration not stated), the cytotoxicity at 10 µM worked out at 0.908%.

For `C[C@H]1C[C@H]2CN(C(=O)CCc3ccccc3)CC[C@H]2O1`, the cytotoxicity at 10 µM is -75.6%.

In the case of `CCC(CO)N(Cc1cccc(O)c1)Cc1ccccc1C` (configuration not stated), the cytotoxicity at 10 µM is -8.22%.

Consider `CCOCc1nc2c(c(N3CC=CC3)n1)CCN(Cc1ccco1)CC2`, for which the cytotoxicity at 10 µM is -3.81%.

Take `COc1cnc(N2C[C@@H](CN3CCOCC3)C[C@H](CO)C2)nc1`: the cytotoxicity at 10 µM was -6.16%.

As to `Cc1ncsc1CCN(C)C(=O)c1ccc(CN2CCCCC2)cc1`, the cytotoxicity at 10 µM was -4.38%.

Take `CN(C)CC1(O)CCCN(c2noc(-c3ccccc3)n2)CC1` (configuration not stated): the cytotoxicity at 10 µM amounted to 0.0264%.

With `Cc1nnsc1C(=O)N1CCCC(c2nccn2Cc2cscn2)C1` (configuration not stated), the cytotoxicity at 10 µM stood at 2.62%.

Consider `O=C1CC[C@H]2CN(c3ncc(F)cn3)CC[C@H]2N1CCc1ccccn1`, for which the cytotoxicity at 10 µM is 4.83%.

Consider `O=C(c1cccc(C2CCNC2)c1)N1CCC(c2ccncc2)CC1` (configuration not stated), for which the cytotoxicity at 10 µM was -1.12%.

`CCN(CC)C(=O)Cn1cc(-c2nc(-c3ccccc3C)no2)nn1`: the cytotoxicity at 10 µM was -2.46%.

Regarding `CC(C)(CNC(=O)c1ccco1)CNC(=O)c1ccco1`, the cytotoxicity at 10 µM is -3.97%.

As to `COc1c(F)cc(CN2CCC3(CC2)C(C(=O)O)CC(=O)N3C)cc1Cl` (configuration not stated), the cytotoxicity at 10 µM was 5.13%.

On to `Cc1nnc(SCC(=O)NCC(c2ccccc2Cl)N(C)C)s1` (configuration not stated), for which the cytotoxicity at 10 µM amounted to 2.67%.

Consider `O=C(COc1cccc(Cl)c1)N1CCOCC(O)(CN2CCCC2)C1` (configuration not stated), for which the cytotoxicity at 10 µM is -4.68%.

As for `COc1nccnc1-c1cccc(-c2ccn(CC3COCCO3)n2)c1` (configuration not stated), the cytotoxicity at 10 µM was -3.65%.

As for `CN(C)S(=O)(=O)N1CCCCC1CCc1ccc(O)cc1` (configuration not stated), the cytotoxicity at 10 µM is 4.32%.

Take `CC(=O)c1cn(CC(=O)N2CCCC(O)(CO)C2)c2ccccc12` (configuration not stated): the cytotoxicity at 10 µM was -4.87%.

As for `NC1CCCc2c1cnn2-c1cc(F)cc(F)c1` (configuration not stated), the cytotoxicity at 10 µM worked out at 6.54%.

As for `CCN1CCCC1CNC(=O)c1cc(COc2cccc(F)c2)[nH]n1` (configuration not stated), the cytotoxicity at 10 µM is -5.96%.

`COCCC1CCCCN1Cc1nc(Cc2cccc(F)c2)no1` (configuration not stated): the cytotoxicity at 10 µM was -142%.

As for `COc1cccc([C@@H]2CCN(Cc3ccc4ccccc4n3)C[C@H]2O)c1`, the cytotoxicity at 10 µM was -16.5%.

For the compound `Cc1oc(C(=O)O)cc1S(=O)(=O)Nc1ccc(Br)cc1Cl`, the cytotoxicity at 10 µM was -5.09%.

As to `O=C(c1cc2c(s1)CCC2)N1CCCC1Cn1cccn1` (configuration not stated), the cytotoxicity at 10 µM was -3.12%.

With `O=C(CN1CCOC(Cn2cccn2)C1)Nc1ccncc1` (configuration not stated), the cytotoxicity at 10 µM was 0.748%.

For the compound `C=C1c2ccccc2C(=O)N1CCC(=O)N1CCNC(=O)C1`, the cytotoxicity at 10 µM is -4.12%.

`O=C(Nc1ccccc1F)C1=NOC2(CCNCC2)C1`: the cytotoxicity at 10 µM was determined as 2.93%.

As to `Cn1cc(CN2CCO[C@@H]3CN(Cc4ccoc4)C[C@@H]3C2)cn1`, the cytotoxicity at 10 µM is 2.14%.

Take `COCc1nn(C(C)C)c2c1CCN(Cc1ccccn1)C2`: the cytotoxicity at 10 µM amounted to 8.04%.

Regarding `COCCN1CCO[C@H]2CCN(C(=O)c3cccs3)CC[C@@H]21`, the cytotoxicity at 10 µM is -0.234%.

As to `CO[C@H]1CCN(S(=O)(=O)N(C)C)[C@@H]2CN(Cc3cccnc3)C[C@H]12`, the cytotoxicity at 10 µM was 11.9%.

Consider `CCC(=O)N1C[C@@H]2CCN(c3cnccn3)C[C@@H]2C1`, for which the cytotoxicity at 10 µM is -13.2%.

In the case of `COc1cc(OC)cc(-c2cc(CN)nc3ccnn23)c1`, the cytotoxicity at 10 µM is -0.945%.

As for `CN(Cc1ccco1)C1CCC12CCN(C(=O)N1CCCC1)CC2` (configuration not stated), the cytotoxicity at 10 µM is -1.54%.
